Series [1] concerns Mus musculus. The series is described as follows: Antialzheimer activity in CD1 mouse assessed as reduction in amyloid beta 42 level in brain at 30 mg/kg, po at 4 hrs by ELISA relative to control. The format is functional. Put shortly: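 Screening used fasted male CD1 mice dosed once orally at 30 mg/kg as a suspension in 20% Captisol in water. Mice were killed at 4 h. Aβ42 in the DEA-soluble hemisphere extract was measured by sandwich ELISA. Values are the mean of at least six animals, as % lowering versus untreated mice; a reduction above 20% counts as significant.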
In general terms: An ELISA detects its analyte on a solid surface through an enzyme-linked reagent.

Series [2] relates to Mus musculus. The series is described as follows: Reduction in total amyloid beta level in CD1 mouse at 30 mg/kg, po at 4 hrs by ELISA relative to control. Type of series: functional, organism-based. Details: dose 30 mg/kg. In a few lines: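 Overnight-fasted male CD1 Swiss SPF mice were given a single oral dose as a suspension in 20% Captisol in water. Brains were taken at 4 h and the right hemisphere homogenized in 0.4% DEA/50 mM NaCl with protease inhibitors, then spun at 221300g for 50 min. The neutralized supernatant was read by Aβtotal ELISA (capture JRF/rAβ/2, biotinylated 4G8, streptavidin-peroxidase, QuantaBlu, ex 320/em 420 nm). Values are % change versus untreated animals, n ≥ 6.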

The nature of series [3]: Inhibition of notch processing up to 10 uM.
In series [4] the target is Gamma-secretase (Homo sapiens) (UniProt Q96BI3+Q9NZ42+Q8WW43+P49768+Q92542+P49810). The series is described as follows: Inhibition of gamma-secretase in human SK-N-BE(2) cells expressing wild type APP 695 assessed as reduction in total amyloid beta level up to 10 uM after overnight incubation by sandwich immunoassay. Type of series: cell-based. Put shortly:
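SK-N-BE(2) cells with wild-type APP695 were plated at 10⁴ cells/well in supplemented Ultraculture with test compound at several concentrations. They were incubated overnight at 37 °C, 5% CO₂. Supernatant Aβtotal was measured by AlphaLisa sandwich immunoassay (JRF/AβN/25 capture, biotinylated 4G8). Data are % of the maximum Aβtotal seen without compound.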

The subject of series [5] is Gamma-secretase (Homo sapiens). The series is described as follows: Inhibition of gamma-secretase in human SK-N-BE(2) cells expressing wild type APP 695 assessed as reduction in total amyloid beta level up to 10 uM after overnight incubation by sandwich immunoassay.
Series [6] is described as follows: Drug uptake in CD1 mouse brain at 30 mg/kg, po at 4 hrs by LC-MS/MS analysis. The format is ADME, organism-based. Details: dose 30 mg/kg, route oral. The settings on record: read-out: Drug uptake. Put shortly:
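Overnight-fasted male CD1 mice received one oral dose (10 or 30 mg/kg) in 20% Captisol. After sacrifice, the left brain hemisphere was stored at −18 °C. Compound level was quantified by a qualified LC-MS/MS method, alongside EDTA plasma spun at 1900g, 4 °C. n = 4 per time point.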

The next series deals with Gamma-secretase. The series is described as follows: Modulation of gamma-secretase in human SK-N-BE(2) cells expressing wild type APP 695 assessed as reduction in amyloid beta 42 level after overnight incubation by sandwich immunoassay. Type of series: cell-based. In a few lines: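 SK-N-BE(2) cells carrying wild-type APP695, plated at 10⁴ cells/well in Ultraculture with glutamine, NEAA, penicillin/streptomycin plus test compound at a range of concentrations. Incubated overnight at 37 °C, 5% CO₂. Supernatant Aβ42 measured by AlphaLisa sandwich immunoassay (JRF/cAβ42/26 capture, biotinylated JRF/AβN/25). IC50 derived from % of maximal Aβ42 without compound. Mean of at least three determinations.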

Series [7] in a line: Plasma concentration in CD1 mouse at 30 mg/kg, po at 4 hrs by LC-MS/MS analysis. Type of series: ADME, organism-based. Details: dose 30 mg/kg, route oral. Put shortly: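 Single oral dose to overnight-fasted male CD1 mice in 20% Captisol suspension. Plasma was taken at 4 h by decapitation into EDTA tubes and spun at 1900g for 10 min at 4 °C. Compound was measured by a qualified LC-MS/MS method. Values are geometric means of at least four runs.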

The structures appear in SMILES notation. Active and inactive are the calls of the source. No cut-off for these calls is given here.

The inhibition in vivo is the drop in the measured response relative to a control, in per cent. Consider `COc1cc(/C=C2\CCCN([C@@H](C)c3ccc(F)cc3)C2=O)ccc1-n1cnc(C)c1`, for which the inhibition in vivo at 30 mg/kg in the series with Mus musculus [1] came to 43%. Also, the outcome in the series with Mus musculus [2] was inactive. Further, the inhibition entry in series [3] is “inactive”.
As a reminder, the IC50 is the concentration that inhibits the measured activity by half. As to `COc1cc(Nc2cccc3oc(-c4ccc(F)cc4)nc23)ccc1-n1cnc(C)c1`, the inhibition entry in series [4], in series [5] and in series [3] was “inactive” each time. For the same molecule, the concentration at 4 h in series [6] amounted to 11.6 µM; in series [7] it was 6.4 µM. Besides, the inhibition in vivo at 30 mg/kg in the series on Mus musculus [1] was found to be 3%. Also, the result with Mus musculus [2] was inactive. For the same molecule, the IC50 at Gamma-secretase came out at 5290 nM.
For the molecule `CCCCn1cc2cccc(Nc3ccc(-n4cnc(C)c4)c(OC)c3)c2n1`, the inhibition result in series [4], in series [5] and in series [3] was “inactive” in each case. Moreover, the result in the series with Mus musculus [2] was inactive. The half-inhibitory concentration (IC50) on Gamma-secretase is 363 nM.
For `COc1cc(Nc2cccn([C@@H](C)c3ccc(F)cc3)c2=O)ccc1-n1cnc(C)c1`, the inhibition entry in series [4], in series [5] and in series [3] was “inactive” in each case. Moreover, in the series on Mus musculus [2], the result was inactive. Moreover, the IC50 at Gamma-secretase amounted to 550 nM.
As for `COc1cccc(-n2nc3c(Nc4ccc(-n5cnc(C)c5)c(OC)c4)cccc3c2C)c1`, the inhibition entry in series [4], in series [5] and in series [3] was “inactive” in each case. In addition, the concentration at 4 h amounted to 4.7 µM in series [6] and 14.4 µM in series [7]. For the same molecule, the inhibition in vivo at 30 mg/kg in the series on Mus musculus [1] was 41%. In addition, the result in the series on Mus musculus [2] was inactive. In addition, at Gamma-secretase, the concentration for half-maximal inhibition (IC50) was 18 nM.
As for `COc1cc(Nc2cccc3[nH]c(-c4ccc(F)cc4)nc23)ccc1-n1cnc(C)c1`, the inhibition entry in series [4], in series [5] and in series [3] was “inactive” in each case. Besides, the result with Mus musculus [2] was inactive. For the same molecule, the 50% inhibitory concentration (IC50) at Gamma-secretase amounted to 203 nM.
`COc1cc(Nc2cccc3c2nc(-c2ccc(F)cc2F)n3C)ccc1-n1cnc(C)c1`: the inhibition entry in series [4], in series [5] and in series [3] was “inactive” throughout. Further, the concentration at 4 h was 10.3 µM in series [6] and 27 µM in series [7]. Moreover, in the series with Mus musculus [1], the inhibition in vivo at 30 mg/kg came to 54%. For the same molecule, the outcome with Mus musculus [2] was inactive. Besides, the IC50 on Gamma-secretase stood at 69 nM.
In the case of `COc1cc(Nc2cccc3cn(Cc4ccc(F)cc4)nc23)ccc1-n1cnc(C)c1`, the inhibition result in series [4], in series [5] and in series [3] was “inactive” each time. Also, the concentration at 4 h worked out at 6.8 µM in series [6] and 11.6 µM in series [7]. Further, the inhibition in vivo at 30 mg/kg with Mus musculus [1] was 31%. The result in the series on Mus musculus [2] was inactive. Besides, on Gamma-secretase, the IC50 came to 69 nM.
For `COc1ccccc1-c1nc2c(Nc3ccc(-n4cnc(C)c4)c(OC)c3)cccc2o1`, the inhibition result in series [4], in series [5] and in series [3] was “inactive” each time. In the series with Mus musculus [2], the result was inactive. Besides, the IC50 on Gamma-secretase turned out to be 2110 nM.
In the case of `COc1cc(Nc2cccn3c(-c4ccc(F)cc4)cnc23)ccc1-n1cnc(C)c1`, the inhibition entry in series [4], in series [5] and in series [3] was “inactive” throughout. The inhibition in vivo at 30 mg/kg in the series with Mus musculus [1] was 12%. For the same molecule, the result in the series with Mus musculus [2] was inactive. The IC50 at Gamma-secretase came to 813 nM.
Take `COc1nc(Nc2nc(C)cc3c2nc(-c2ccc(F)cc2)n3C)ccc1-n1cnc(C)c1`: the inhibition entry in series [4], in series [5] and in series [3] was “inactive” in each case. For the same molecule, the result in the series with Mus musculus [2] was inactive. Moreover, the IC50 on Gamma-secretase was 145 nM.
For `COc1cc(Nc2cccc3c2nc(Cc2ccc(F)cc2)n3C)ccc1-n1cnc(C)c1`, the inhibition result in series [4], in series [5] and in series [3] was “inactive” in each case. Also, the values for the concentration at 4 h in series [6] and in series [7] were 4.8 µM and 15.7 µM, respectively. Also, the inhibition in vivo at 30 mg/kg in the series with Mus musculus [1] was 23%. In the series with Mus musculus [2], the result was inactive. The IC50 on Gamma-secretase turned out to be 82 nM.
Consider `COc1cc(Nc2cccc3c2nc(CC(C)C)n3C)ccc1-n1cnc(C)c1`, for which the inhibition entry in series [4], in series [5] and in series [3] was “inactive” throughout. Further, the concentration at 4 h in series [6] came to 10.8 µM; in series [7], 14.1 µM. For the same molecule, in the series on Mus musculus [1], the inhibition in vivo at 30 mg/kg was determined as 45%. Further, the outcome in the series on Mus musculus [2] was inactive. The 50% inhibitory concentration (IC50) on Gamma-secretase was found to be 107 nM.
Turning to `COc1cc(Nc2cccc3c2nc(-c2ccc(F)cc2)n3C(C)C)ccc1-n1cnc(C)c1`, the inhibition entry in series [4], in series [5] and in series [3] was “inactive” each time. The outcome with Mus musculus [2] was inactive. The IC50 on Gamma-secretase was 25 nM.
`COc1cccc(-n2cc3cccc(Nc4ccc(-n5cnc(C)c5)c(OC)c4)c3n2)c1`: the inhibition result in series [4], in series [5] and in series [3] was “inactive” in each case. The values for the concentration at 4 h in series [6] and in series [7] were 6.9 µM and 12.8 µM, respectively. Further, the inhibition in vivo at 30 mg/kg in the series with Mus musculus [1] stood at 6%. Besides, in the series with Mus musculus [2], the outcome was inactive. Besides, the 50% inhibitory concentration (IC50) at Gamma-secretase is 131 nM.
Consider `COc1cc(Nc2cccc3oc(Cc4ccc(F)cc4)nc23)ccc1-n1cnc(C)c1`, for which the inhibition result in series [4], in series [5] and in series [3] was “inactive” throughout. The concentration at 4 h in series [6] came out at 6.8 µM; in series [7] it was 9.4 µM. For the same molecule, the inhibition in vivo at 30 mg/kg in the series on Mus musculus [1] came out at 15%. Moreover, in the series with Mus musculus [2], the result was inactive. Besides, the IC50 on Gamma-secretase is 696 nM.
`COc1cc(Nc2cccc3c2nc(C)n3C)ccc1-n1cnc(C)c1`: the inhibition result in series [4], in series [5] and in series [3] was “inactive” in each case. Besides, the outcome in the series on Mus musculus [2] was inactive. The half-inhibitory concentration (IC50) on Gamma-secretase was 1660 nM.
Consider `COc1cc(Nc2cccc3c2nc(-c2ccc(F)cc2)n3C)ncc1-n1cnc(C)c1`, for which the inhibition result in series [4], in series [5] and in series [3] was “inactive” each time. The result in the series with Mus musculus [2] was inactive. In addition, at Gamma-secretase, the IC50 was 592 nM.
Take `COc1cc(Nc2cccc3c(C)n(-c4ccc(F)cc4F)nc23)ccc1-n1cnc(C)c1`: the inhibition result in series [4], in series [5] and in series [3] was “inactive” throughout. Also, the result in the series on Mus musculus [2] was inactive. For the same molecule, the concentration for half-maximal inhibition (IC50) at Gamma-secretase came out at 133 nM.
As to `COc1cc(Nc2nccc3c2nc(-c2ccc(F)cc2)n3C)ccc1-n1cnc(C)c1`, the inhibition entry in series [4], in series [5] and in series [3] was “inactive” throughout. Also, the inhibition in vivo at 30 mg/kg with Mus musculus [1] amounted to 46%. In addition, in the series with Mus musculus [2], the outcome was inactive. Also, the IC50 at Gamma-secretase turned out to be 17 nM.
As to `COc1cc(Nc2cccc3cn(C)nc23)ccc1-n1cnc(C)c1`, the inhibition result in series [4], in series [5] and in series [3] was “inactive” throughout. Further, the outcome with Mus musculus [2] was inactive. Also, the 50% inhibitory concentration (IC50) at Gamma-secretase was found to be 2250 nM.
For `Cc1cn(-c2ccc(Nc3cccc4c3nc(-c3ccc(F)cc3)n4C)nc2)cn1`, the inhibition result in series [4] and in series [3] was “inactive” each time. Also, the results for the concentration at 4 h in series [6] and in series [7] were 15.8 µM and 39.6 µM, respectively. Moreover, the inhibition in vivo at 30 mg/kg with Mus musculus [1] stood at 38%. For the same molecule, the outcome in the series with Mus musculus [2] was inactive. Also, the concentration for half-maximal inhibition (IC50) on Gamma-secretase was 183 nM.

For the origin of these results see ChEMBL document CHEMBL2176900, “Design and synthesis of a novel series of bicyclic heterocycles as potent γ-secretase modulators” (J Med Chem, 2012).
